Legend:
Jurkat cells [1] = experiment: Flow cytometric cell cycle analysis, Jurkat; assay type: cell-based, human; settings: 24 h, different concentrations
Procedure, shortened: (§1)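 5 × 10⁵ HeLa (DMEM) or Jurkat (RPMI-1640) cells, both with 10% FBS, were treated with a range of test compound concentrations for 24 h. Cells were then collected and fixed in ice-cold 70% ethanol, lysed in buffer with RNase A and 0.1% Triton X-100, and PI-stained. DNA content was read by flow cytometry and histograms analysed for phase percentages. Mean of two independent experiments.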

HeLa cells [2] = experiment: Mitochondrial membrane potential; assay type: cell-based, human; settings: 24 or 48 h
HeLa cells [3] = experiment: Annexin-V/PI apoptosis assay, HeLa; assay type: cell-based, human; settings: 24 or 48 h
Procedure, shortened: (§2)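 Human lines: HeLa grown in DMEM and Jurkat in RPMI-1640, each with 10% FBS, penicillin G and streptomycin. Cells exposed to test compound at several concentrations for 24 or 48 h, harvested and double-stained with annexin-V-FITC and PI. Surface phosphatidylserine read by flow cytometry, giving live, early apoptotic, late apoptotic and necrotic fractions. Mean ± SEM of three independent experiments.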

[4] = Metabolic stability in human liver microsomes; assay type: in vitro ADME; settings: 10 μM
Procedure, shortened: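 Pooled mixed-gender human liver microsomes (1.0 mg/mL) in 0.1 M KH₂PO₄, pH 7.4, with 10 μM final compound, with or without 1 mM NADPH; buffer-only controls. Microsomes added after 3-min equilibration at 37 °C. Stopped at 0, 15, 30 or 60 min with ice-cold acetonitrile, then centrifuged. Supernatants analysed by C18 HPLC with fluorescence detection (ex 344/em 493 nm). Percent remaining from peak area versus 0 min; mean ± SD, n = 3–4.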

Jurkat cells [5] = experiment: ROS production; assay type: cell-based, human; settings: 24 or 48 h
Procedure, shortened: (§3)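 HeLa or Jurkat cells were treated with test compound for 24 or 48 h, then loaded with H₂-DCFDA, which ROS oxidise to fluorescent DCF. Fluorescence was measured by flow cytometry. Mean ± SEM of three independent experiments.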

Jurkat cells [6] = experiment: Mitochondrial membrane potential; assay type: cell-based, human; settings: 24 or 48 h
Jurkat cells [7] = experiment: Annexin-V/PI apoptosis assay, Jurkat; assay type: cell-based, human; settings: 24 or 48 h
Procedure, shortened: as §2

HeLa cells [8] = experiment: ROS production; assay type: cell-based, human; settings: 24 or 48 h
Procedure, shortened: as §3

HeLa cells [9] = experiment: Flow cytometric cell cycle analysis, HeLa; assay type: cell-based, human; settings: 24 h, different concentrations
Procedure, shortened: as §1

[10] = system: panel of 11 human tumor cell lines; experiment: MTT antiproliferative assay, whole panel; assay type: cell-based; settings: read-out: GI50 values across the panel
Procedure, shortened: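 Leukemia lines grown in RPMI-1640 and adherent carcinoma lines in DMEM, each with 10% FBS plus penicillin/streptomycin. Seeded at 8 × 10³ cells/well and settled 18 h at 37 °C, 5% CO₂. Medium was then replaced with fresh medium holding graded compound concentrations from 10 mM DMSO stocks, in triplicate, for 72 h. Viability by MTT; GI50 is the concentration inhibiting proliferation by 50%.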

tubulin = settings: cited from earlier work
bovine brain tubulin = bovine brain tubulin (Bos taurus, UniProt P81947+Q6B856); settings: read-out: tubulin assembly IC50; cited from earlier work
A549 cell line = settings: cited from earlier work

bovine brain tubulin, sequence (Q6B856 whole entry): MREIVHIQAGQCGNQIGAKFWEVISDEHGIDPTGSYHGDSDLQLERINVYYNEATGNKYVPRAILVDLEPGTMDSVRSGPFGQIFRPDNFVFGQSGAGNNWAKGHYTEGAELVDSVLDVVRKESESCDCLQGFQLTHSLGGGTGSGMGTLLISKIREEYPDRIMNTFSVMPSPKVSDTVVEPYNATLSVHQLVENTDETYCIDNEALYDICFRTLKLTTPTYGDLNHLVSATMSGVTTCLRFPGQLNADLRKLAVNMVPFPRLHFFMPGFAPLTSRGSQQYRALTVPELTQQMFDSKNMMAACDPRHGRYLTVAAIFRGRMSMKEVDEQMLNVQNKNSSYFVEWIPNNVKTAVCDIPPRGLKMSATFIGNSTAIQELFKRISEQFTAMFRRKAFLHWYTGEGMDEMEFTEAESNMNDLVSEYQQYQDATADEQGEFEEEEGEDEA
bovine brain tubulin, sequence (P81947 whole entry): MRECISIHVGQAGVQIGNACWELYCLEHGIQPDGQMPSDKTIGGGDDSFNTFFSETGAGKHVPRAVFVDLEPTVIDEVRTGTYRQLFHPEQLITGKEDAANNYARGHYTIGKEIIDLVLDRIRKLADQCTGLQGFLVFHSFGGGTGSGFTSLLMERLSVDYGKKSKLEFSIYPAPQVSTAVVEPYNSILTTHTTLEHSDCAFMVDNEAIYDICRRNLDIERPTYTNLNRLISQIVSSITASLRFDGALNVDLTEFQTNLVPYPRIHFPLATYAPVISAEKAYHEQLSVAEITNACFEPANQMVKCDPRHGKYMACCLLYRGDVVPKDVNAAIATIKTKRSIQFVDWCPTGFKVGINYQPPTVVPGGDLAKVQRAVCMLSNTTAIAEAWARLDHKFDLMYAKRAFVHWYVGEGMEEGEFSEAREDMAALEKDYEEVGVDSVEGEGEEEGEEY

With `O=C(c1ccccc1)n1ccc2c3c(=O)cc(-c4ccccc4)[nH]c3ccc21` [Compound 4a, 3-Benzoyl-7-phenyl-6H-pyrrolo[3,2-f]quinolin-9-one] the “effect on cell cycle progression” value (Jurkat cells [1]) was “significant G2/M arrest in a concentration-dependent manner”, the “cells with low mitochondrial transmembrane potential (JC-1)” value (from here on “cells”) (HeLa cells [2]) was “marked increase in the percentage of cells with low Δϕmt” and the “induction of apoptosis (annexin-V/PI)” value (HeLa cells [3]) was “significant time- and concentration-dependent increase of apoptotic cells”. For the same compound, the “influence of NADPH on compound disappearance” value ([4]; HLMs 1 mg/mL, with or without 1 mM NADPH) was “not influenced by the presence of NADPH”, the compound remaining ([4]; human liver microsomes 1 mg/mL, 60 min, 37 °C) was “more than 60%” and the “ROS production (H2-DCFDA)” value (Jurkat cells [5]) was “induced the production of large amounts of ROS”. The “cells” value (Jurkat cells [6]) was “marked increase in the percentage of cells with low Δϕmt”, the “induction of apoptosis (annexin-V/PI)” value (Jurkat cells [7]) was “significant time- and concentration-dependent increase of apoptotic cells” and the “ROS production (H2-DCFDA)” value (HeLa cells [8]) was “induced the production of large amounts of ROS”. The “effect on cell cycle progression” value (HeLa cells [9]) was “significant G2/M arrest in a concentration-dependent manner” and the GI50 [10] was 0.0001 to 0.01 µM.
For `CS(=O)(=O)n1ccc2c3c(=O)cc(-c4ccccc4)[nH]c3ccc21` [Compound 4b, 3-Methanesulfonyl-7-phenyl-6H-pyrrolo[3,2-f]quinolin-9-one], the “cells” value (HeLa cells [2]) was “marked increase in the percentage of cells with low Δϕmt”, the “induction of apoptosis (annexin-V/PI)” value (HeLa cells [3]) was “significant time- and concentration-dependent increase of apoptotic cells” and the “ROS production (H2-DCFDA)” value (Jurkat cells [5]) was “induced the production of large amounts of ROS”. For the same compound, the “cells” value (Jurkat cells [6]) was “marked increase in the percentage of cells with low Δϕmt”, the “induction of apoptosis (annexin-V/PI)” value (Jurkat cells [7]) was “significant time- and concentration-dependent increase of apoptotic cells” and the “ROS production (H2-DCFDA)” value (HeLa cells [8]) was “induced the production of large amounts of ROS”.
Work on `O=C(c1ccccc1)N1CCc2c1ccc1[nH]c(-c3ccccc3)cc(=O)c21` [Compound 7a, 3-benzoyl-1,2-dihydro-7-phenyl-6H-pyrrolo[3,2-f]quinolin-9-one] yielded a GI50 [10] of 0.25 to 2.65 µM.
Compound `CS(=O)(=O)N1CCc2cc3[nH]c(-c4ccccc4)cc(=O)c3cc21` [Compound 8b, 1N-methanesulfonyl-2,3-dihydro-6-phenyl-5H-pyrrolo [2,3-g]quinolin-8-one] has a GI50 [10] of over 10 µM.
For `O=c1cc(-c2ccccc2)[nH]c2ccc3c(ccn3CC3CC3)c12` [Compound 10], the “inhibition of colchicine binding” value (tubulin) is given as 83%, the IC50 (bovine brain tubulin) is given as 0.9 µM and the induction of autophagy (A549 cell line) is given as “induce autophagy”.

Reference: publication PMC5431288 (European journal of medicinal chemistry, 2016)
